# Screening results from PubChem.
# Only some compounds are listed: those with a hit (about 2% of all), similar ones and a draw of the others.
# Granule exo inh: lytic granule exocytosis inhibition; TALL-104 LAMP-1 surface exposure, flow cytometry; cells stimulated with thapsigargin and PMA; inhibition, % at 10 µM; hit rate 0.66% among 360,000; AID 651702;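 active = inhibition above about 55%, limit read from the data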
# DAGLB inh: blocks human DAGLB lipase activity. HEK293T DAGLB membrane lysate, EnzChek fluorogenic substrate. hit rate 0.059% among 340,000. Q8NCG7. inhibition, % at 5.17 µM; in the data active = inhibition above about 34%;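 note: 0% = enzyme with vehicle and 100% = wells lacking enzyme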
# FGF22 binding: shifts melting point of recombinant human FGF22; recombinant FGF22 thermal shift, SYPRO orange fluorescence; percent of sucrose octasulfate shift, DMSO zero; activity (Tm shift, normalised), % at 9.99 µM; hit rate 1.5% among 340,000;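 active = mean Tm shift, scaled 0 neutral to 100 positive control, at about 1.3% or above, every replicate too, limit read from the data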
# Target sequence (Q9HCT0 whole entry, looked up): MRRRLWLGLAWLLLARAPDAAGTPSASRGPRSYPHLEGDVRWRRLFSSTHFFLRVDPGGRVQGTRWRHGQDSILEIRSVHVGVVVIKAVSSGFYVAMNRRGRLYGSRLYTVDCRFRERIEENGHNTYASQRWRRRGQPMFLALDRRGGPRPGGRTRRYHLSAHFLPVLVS
# ABCB6 inh 2: blocks the human ABCB6 transporter; Q9NP58; K562-ABCB6 porphyrin accumulation, flow cytometry, 1 h; active compounds read low; fluorescence ratio to DMSO, % at 10 µM; hit rate 0.19% among 360,000; AID 602162;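 active = fluorescence ratio to DMSO below 75%, the collection mean minus 3 SD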;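 note: signal is porphyrin accumulated inside mitochondria; 100% equals median channel fluorescence of DMSO control wells; lower ratio means ABCB6 inhibition with less porphyrin fluorescence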
# MT1-MMP act inh: MT1-MMP (human) activation inhibition | HT1080 RFP-PRO-GFP cells, GFP/RFP ratio fluorescence, overnight; percent of plate control window, DMSO zero | GFP/RFP ratio change, % at 20 µM | hit rate 0.061% among 360,000 | AID 651647;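 active = GFP/RFP ratio change of at least 30% with cell ATP level not reduced by more than half and red fluorescence within 50% of control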
#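 Assay system: HT1080 RFP-PRO-GFP cells. Benchmarks: DMSO vehicle wells and RFP-L50D-GFP reporter cell wells. Times: overnight cell settling, then overnight compound exposure, 37 °C, 5% CO2. Compound: 20 µM single dose, 1% DMSO. Read-out basis: GFP/RFP fluorescence ratio.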
# VLA-4 inh: inhibition in a human VLA-4 binding assay | P13612 | VLA-4 expressing cells, ligand binding flow cytometry | inhibition, % (about 7 µM as worked out from the volumes in the protocol) | hit rate 0.2% among 330,000; in the data active = inhibition above about 50%
# VLA-4 allo CP: confirmation of allosteric modulators of human VLA-4 integrin; shares compounds with VLA-4 inh; U937 cells, HUTS-21 LIBS mAb binding, flow cytometry; LDV ligand present at threefold Kd; inhibition, % at 6.7 µM; hit rate 2% among 1,300; AID 2813; in the data active = inhibition above about 40%;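 note: 0% = ligand without compound and 100% = no ligand background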
# Starred values were filed as active, the others as inactive; . = no result shown.
SMILES,Granule exo inh,DAGLB inh,FGF22 binding,ABCB6 inh 2,MT1-MMP act inh,VLA-4 inh,VLA-4 allo CP
COc1ccc(S(=O)(=O)N2CCOCC2)cc1NC(=O)c1cccc(-n2cccc2)c1,-3,0,-1,99,1,1,.
CCCNC(=O)N1CC2(CN(C(=O)Nc3cccc(F)c3)C2)c2c(n(C)c3cc(OC)ccc23)[C@H]1CO,.,.,0,.,.,.,.
O=[N+]([O-])c1cc2c(cc1C=Nc1ccccc1)OCO2,13,6,.,93,6,50*,-2
O=C(/C=C/c1ccc2c(c1)OCO2)Nc1nc(-c2ccc(F)cc2F)cs1,.,.,.,.,.,-6,.
O=C(N[C@H]1C=C[C@H](CC(=O)N2CCc3ccccc3C2)O[C@H]1CO)C1CC1,.,.,0,.,.,.,.
Cc1ccc(S(=O)(=O)C(NC(=O)c2ccccc2)=C(Cl)Cl)cc1,2,-2,.,90,0,54*,-1
CC(=O)Nc1cccc(NC(=O)CSc2n[nH]c(-c3ccccc3)n2)c1,-6,-1,1,99,2,0,.
CC(C)CC#Cc1cnc2c(c1)C(=O)N([C@@H](C)CO)C[C@H](C)[C@@H](CN(C)C(=O)c1cccnc1)O2,.,.,0,.,.,.,.
CCCc1ccc(OCCNC(=O)CC)cc1,-4,0,.,96,7,51*,0
O=S(=O)(c1ccc(Nc2ccc(-c3ccc4c(c3)OCCO4)nn2)cc1)N1CCCC1,-2,0,1,99,0,6,.
COc1ccc(OCCOCCN2CCOCC2)cc1,-2,1,.,101,0,-1,.
CC1CCCC(C)N1CCCNC(=O)c1ccc2nc(N3CCCCC3)sc2c1 (stereo not given),-1,0,0,100,3,51*,3
COCCNC(=O)C[C@@H]1C[C@H]2c3cc(NC(=O)c4ccc5c(c4)OCO5)ccc3O[C@H]2[C@H](CO)O1,.,.,0,.,.,.,.
CCOc1ccc(NC(=O)Nc2ccccc2SC)cc1,0,-2,0,88,2,67*,6
COc1ccc(C(=O)OC(C)C(=O)NC(C)CCc2ccccc2)cc1OC (stereo not given),-2,-1,0,102,0,42,0
CNC(=O)c1c(NC(=O)CS(=O)(=O)c2ccccc2)sc(C)c1C,0,4,0,99,0,5,.
Cc1ccc(-c2nc(Nc3cccc(O)c3)c3ccccc3n2)cc1,13,-3,0,92,-4,-9,.
CCC(=O)c1ccc(OCC(=O)O)c(OC)c1,4,-1,0,94,1,-6,.
CCCNC(=O)Nc1ccc2c(c1)C(=O)N(C)C[C@@H](OC)[C@@H](C)CN(C(C)=O)[C@H](C)CO2,.,.,0,.,.,.,.
COc1ccc(NC(=O)N(C)C[C@@H]2Oc3c(NC(=O)c4cc(C)nn4C)cccc3C(=O)N([C@H](C)CO)C[C@@H]2C)cc1,.,.,0,.,.,.,.
O=C(c1ccco1)N1CCN(C(=O)c2cc(-c3ccccn3)nc3ccccc23)CC1,2,4,.,100,-4,-9,-5
NC(=O)Cn1cc(C(=O)C(=O)N2CCOCC2)c2ccccc21,0,1,.,93,-2,-1,0
O=C(Nc1cccn(Cc2c(Cl)cccc2Cl)c1=O)c1ccccc1Cl,6,-8,.,104,-6,-3,.
COc1ccc(C)cc1NC(=O)c1cc(S(=O)(=O)N2CCCCC2)ccc1N1CCOCC1,-2,-6,0,95,-5,14,-5
O=C(O)CCCCCN=Cc1c(O)c2ccccc2oc1=O,1,1,.,96,1,3,.
SMILES,Granule exo inh,DAGLB inh,FGF22 binding,ABCB6 inh 2,MT1-MMP act inh,VLA-4 inh,VLA-4 allo CP
COc1ccccc1C1=Nn2c(nnc2C2CCCCC2)SC1,10,-1,.,92,-3,3,.
CCOC(=O)c1n[nH]n2c1nc(=O)c1ccccc12,0,-1,0,104,1,-5,.
O=C(C[C@@H]1C=C[C@@H](NC(=O)Nc2ccc3c(c2)OCO3)[C@@H](CO)O1)NCc1ccc2c(c1)OCO2,.,.,0,.,.,.,.
COc1ccccc1N1CCN(CCCNc2cc(=O)n(C)c(=O)n2C)CC1,-5,0,0,97,4,55*,10
Cc1ccc(S(=O)(=O)C2(C(=O)Nc3ccc4c(c3)OCO4)CC2)cc1,8,-5,0,106,3,51*,1
CCCCN1C(=O)C(=O)c2cc(Cl)ccc21,12,-3,0,102,4,55*,51*
CC(C(=O)NCc1ccc2c(c1)OCO2)N(c1ccccc1)S(C)(=O)=O (stereo not given),-3,1,.,94,1,10,.
Cc1ccc2nc(-c3ccccc3)cc(C(=O)N3CCN(S(=O)(=O)c4c(C)noc4C)CC3)c2c1,1,0,0,97,-4,7,-4
Cc1ccc(S(=O)(=O)Nc2ccc3cn[nH]c3c2)cc1,-1,0,0,95,3,5,.
O=S(=O)(NCC[C@H]1CC[C@H](NS(=O)(=O)c2cccc(Cl)c2)[C@H](CO)O1)c1cccc(F)c1,.,.,-1,.,.,.,.
Cc1noc(C)c1S(=O)(=O)N(C)C[C@@H]1OCCCC[C@@H](C)Oc2ccc(NS(=O)(=O)c3ccc(Cl)cc3)cc2C(=O)N([C@@H](C)CO)C[C@@H]1C,.,.,0,.,.,.,.
CN1C(=O)N(C)N(Cc2ccccc2)C(=O)N1Cc1ccccc1,.,.,0,.,.,.,.
CCN1CCC(Nc2ccnc3cc(Cl)ccc23)CC1,33,-1,0,103,3,48,-5
COc1ccc(-c2cnc3c(c2)C(=O)N([C@H](C)CO)C[C@H](C)[C@H](CN(C)C(=O)Nc2ccc(F)cc2)O3)cc1,.,.,0,.,.,.,.
COc1ccc2c3c([nH]c2c1)[C@H](CO)N(C(=O)NC(C)C)CC31CCN(C(=O)C2CCCC2)CC1,.,.,0,.,.,.,.
CC(C)n1nc(C(=O)Nc2nc3ccccc3[nH]2)c2ccccc2c1=O,-17,-1,0,89,16,6,.
O=C(CSc1nnc(Nc2ccccc2)s1)NN1C(=O)NC2(CCCCC2)C1=O,-1,1,.,100,2,49,-8
O=C(Nc1ccc(F)cc1)NC1(C(=O)NCc2ccco2)CCCCC1,8,0,.,84,9,52*,4
C[C@H]1CN([C@@H](C)CO)C(=O)c2cccc(NS(=O)(=O)c3cccs3)c2O[C@@H]1CN(C)Cc1ccc(-c2ccccc2)cc1,.,.,0,.,.,.,.
